How the values were obtained:
cruzain [1] = molecular target: T1, cruzain (Trypanosoma cruzi, UniProt P25779); assay: LC/MS stability of compounds in the presence or absence of cruzain; format: physicochemical; details: for behaviour as cruzain substrate: LC/MS and time-dependence assay
Method in brief: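 Test compound solutions in 2 mM Bis Tris pH 5.8, with or without 100 nM cruzain, analysed by LC/MS at time points from 30 min to 24 h, with elution monitored at 254 nm, to detect degradation and whether cruzain catalyses it. In a separate run, cruzain activity was followed after incubation with test compound (1 or 10 μM) from 0 to 240 min.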

cruzain [2] = molecular target: T1, cruzain; assay: Cruzain inhibition assay; format: biochemical; details: for time-dependence of cruzain inhibition over incubation: incubation 0 to 240 min, 1 μM of 8, 10 μM of 11, 10 uM of 4, 100 uM of 5
cruzain [3] = molecular target: T1, cruzain; assay: In vitro activity of compound 11 and representative analogues against cruzain; format: biochemical

T1 sequence (P25779 123-337 limits assumed): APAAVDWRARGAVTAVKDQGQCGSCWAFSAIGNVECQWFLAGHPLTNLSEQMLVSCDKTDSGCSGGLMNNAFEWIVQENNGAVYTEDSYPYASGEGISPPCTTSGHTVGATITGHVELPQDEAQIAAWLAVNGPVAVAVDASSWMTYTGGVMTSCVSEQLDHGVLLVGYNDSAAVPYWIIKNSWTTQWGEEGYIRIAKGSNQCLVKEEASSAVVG

| SMILES | behaviour as cruzain substrate (cruzain [1]) | Ki (cruzain [2]) [nM] | time-dependence of cruzain inhibition over incubation (cruzain [2]) | stability by LC/MS in the absence of cruzain (cruzain [1]; 2 mM Bis Tris pH 5.8, no cruzain, one day) | IC50 (cruzain [3]) [nM] |
| --- | --- | --- | --- | --- | --- |
| COc1ccc(Cl)cc1NC(=O)COC(=O)C(CC(C)C)N1C(=O)C2CC=CCC2C1=O (stereo not drawn) [Compound 4] | did not behave as substrates | 1600 |  |  |  |
| CC(C)C(NC(=O)c1ccco1)C(=O)NCC(c1ccco1)N1CCCCC1 (stereo not drawn) [Compound 5] | did not behave as substrates |  |  |  |  |
| O=C(CNC(=O)c1ccccc1)OC(C(=O)Nc1cc(C(F)(F)F)ccc1Cl)c1ccccc1 (stereo not drawn) [Compound 8] |  | 65 | clear time-dependent effect |  |  |
| O=C(CNC(=O)c1ccc(Cl)cc1)OC(C(=O)Nc1ccc(Cl)cc1C(F)(F)F)c1ccccc1 (stereo not drawn) [Compound 11] | identified as a cruzain substrate |  | clear time-dependent effect | still observed in solution even after one day of incubation | 260 |

Source: publication PMC2895358 (Journal of Medicinal Chemistry, 2010)
